Experimental data taken from PMC9998351 (Steroids, 2023).
Where “and” joins values, the source holds several entries; their conditions need not be identical. Equal entries are not always repeated.

Assay: Oral pharmacokinetics and bioavailability in rats
Format: in vivo
Details: for AUC(0-t): AUClast; for Vd/F: Vz/F; for AUC(0-inf): AUCinf; for half-life: T1/2, male rats
Procedure, shortened: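 Sprague Dawley rats (8–12 wk, 3/sex/group, catheterised jugular vein) got one oral gavage dose of 10 or 50 mg/kg. Dose was a solution in cremophor:ethanol:saline (1:1:8), pH 4.0, at 10 ml/kg. EDTA plasma was collected at 5, 15, 30 min, 1, 2, 4, 6 and 24 h, precipitated with acetonitrile, and quantified by LC-MS/MS against abiraterone internal standard. Noncompartmental parameters; bioavailability from oral AUClast versus IV.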

[1] = female rats, 10 mg/kg PO, GeoMean
[2] = female rats, 10 mg/kg PO, individual rat, listed as VNPP433-3β, 10 mg/kg
[3] = female rats, 50 mg/kg PO, individual rat, listed as VNPP433-3β, 50 mg/kg
[4] = female, Sprague Dawley, rat, plasma, po, 10 mg/kg, female rats, 10 mg/kg PO, GeoMean
[5] = female, Sprague Dawley, rat, plasma, po, 10 mg/kg, female rats, 10 mg/kg PO, individual rat
[6] = male rats, 10 mg/kg PO, GeoMean
[7] = male rats, 10 mg/kg PO, individual rat, listed as VNPP433-3β, 10 mg/kg
[8] = male rats, 50 mg/kg PO, GeoMean
[9] = male rats, 50 mg/kg PO, individual rat, listed as VNPP433-3β, 50 mg/kg
[10] = male, Sprague Dawley, rat, plasma, po, 10 mg/kg, male rats, 10 mg/kg PO, GeoMean
[11] = male, Sprague Dawley, rat, plasma, po, 10 mg/kg, male rats, 10 mg/kg PO, individual rat
[12] = male, Sprague Dawley, rat, plasma, po, 50 mg/kg, male rats, 50 mg/kg PO, GeoMean
[13] = male, Sprague Dawley, rat, plasma, po, 50 mg/kg, male rats, 50 mg/kg PO, individual rat

## C[C@]12CC[C@H](n3ccnc3)CC1=CC[C@@H]1[C@@H]2CC[C@]2(C)C(n3cnc4ccccc43)=CC[C@@H]12 [Compound 2, 3β-(1H-imidazole-1-yl)-17-(1H-benzimidazole-1-yl)-androsta-5,16-diene]
both, Sprague Dawley, rat, plasma, po, 10 mg/kg
  bioavailability: 32 to 34%
[1]
  AUC% Extrap: 81.9%
  Cmax/D: 59.4 ng/mL/mg/kg
[2]
  AUC% Extrap: 76.9% and 88.6% and 80.8%
  AUClast: 484 µg·min/mL and 785 µg·min/mL
  Cmax: 0.408 µg/mL and 0.681 µg/mL
  Cmax/D: 75.5 ng/mL/mg/kg and 40.8 ng/mL/mg/kg and 68.1 ng/mL/mg/kg
Female rats, 50 mg/kg PO, GeoMean
  Cmax/D: 90.0 ng/mL/mg/kg
[3]
  AUClast: 5560 µg·min/mL and 4300 µg·min/mL
  Cmax: 4.82 µg/mL and 4.32 µg/mL
  Cmax/D: 87.6 ng/mL/mg/kg and 96.4 ng/mL/mg/kg and 86.4 ng/mL/mg/kg
[4]
  AUC(0-t): 11.6 µg·h/mL
  Vd/F: 16.3 L/kg
[5]
  AUC(0-t): 14.9 µg·h/mL
  Vd/F: 12.7 L/kg
female, Sprague Dawley, rat, plasma, po, 10 mg/kg, CL/F, female rats, 10 mg/kg PO, GeoMean
  CL/F: 0.148 L/h/kg
female, Sprague Dawley, rat, plasma, po, 10 mg/kg, CL/F, female rats, 10 mg/kg PO, individual rat
  CL/F: 0.155 L/h/kg
female, Sprague Dawley, rat, plasma, po, 10 mg/kg, Cmax, female rats, 10 mg/kg PO, GeoMean
  Cmax: 0.594 µg/mL
female, Sprague Dawley, rat, plasma, po, 10 mg/kg, Cmax, female rats, 10 mg/kg PO, individual rat
  Cmax: 0.755 µg/mL
female, Sprague Dawley, rat, plasma, po, 10 mg/kg, Tmax, female rats, 10 mg/kg PO, GeoMean
  Tmax: 6 h
female, Sprague Dawley, rat, plasma, po, 10 mg/kg, Tmax, female rats, 10 mg/kg PO, individual rat
  Tmax: 6 h
female, Sprague Dawley, rat, plasma, po, 50 mg/kg, female rats, 50 mg/kg PO, GeoMean
  AUC(0-t): 80 µg·h/mL
female, Sprague Dawley, rat, plasma, po, 50 mg/kg, female rats, 50 mg/kg PO, individual rat
  AUC(0-t): 76.8 µg·h/mL
female, Sprague Dawley, rat, plasma, po, 50 mg/kg, Cmax, female rats, 50 mg/kg PO, GeoMean
  Cmax: 4.5 µg/mL
female, Sprague Dawley, rat, plasma, po, 50 mg/kg, Cmax, female rats, 50 mg/kg PO, individual rat
  Cmax: 4.38 µg/mL
female, Sprague Dawley, rat, plasma, po, 50 mg/kg, Tmax, female rats, 50 mg/kg PO, GeoMean
  Tmax: 24 h
female, Sprague Dawley, rat, plasma, po, 50 mg/kg, Tmax, female rats, 50 mg/kg PO, individual rat
  Tmax: 23.3 h
[6]
  AUC% Extrap: 16.5%
  Cmax/D: 61.3 ng/mL/mg/kg
[7]
  AUC% Extrap: 24.4% and 9.55% and 19.3%
  AUCinf: 364 µg·min/mL and 715 µg·min/mL
  AUClast: 329 µg·min/mL and 577 µg·min/mL
  CL/F: 1.65 L/h/kg and 0.84 L/h/kg
  Cmax: 0.46 µg/mL and 0.715 µg/mL
  Cmax/D: 70.2 ng/mL/mg/kg and 46.0 ng/mL/mg/kg and 71.5 ng/mL/mg/kg
  T1/2: 6.3 h and 9.0 h
  Vz/F: 15.0 L/kg and 10.9 L/kg
[8]
  AUC% Extrap: 79.5%
  Cmax/D: 54.5 ng/mL/mg/kg
Male rats, 50 mg/kg PO, individual rat
  Tmax: 6 h
[9]
  AUC% Extrap: 94.3% and 66.9%
  AUClast: 4460 µg·min/mL and 3600 µg·min/mL
  Cmax: 3.43 µg/mL and 3.16 µg/mL
  Cmax/D: 37.4 ng/mL/mg/kg and 68.6 ng/mL/mg/kg and 63.2 ng/mL/mg/kg
  Tmax: 6 h
Male rats, PO
  Time of peak of PO concentration-time profiles: 6 h
[10]
  AUC(0-inf): 9.38 µg·h/mL
  AUC(0-t): 7.7 µg·h/mL
  Vd/F: 12.6 L/kg
[11]
  AUC(0-inf): 11.4 µg·h/mL
  AUC(0-t): 8.65 µg·h/mL
  Vd/F: 12.4 L/kg
male, Sprague Dawley, rat, plasma, po, 10 mg/kg, CL/F, male rats, 10 mg/kg PO, GeoMean
  CL/F: 1.07 L/h/kg
male, Sprague Dawley, rat, plasma, po, 10 mg/kg, CL/F, male rats, 10 mg/kg PO, individual rat
  CL/F: 0.876 L/h/kg
male, Sprague Dawley, rat, plasma, po, 10 mg/kg, Cmax, male rats, 10 mg/kg PO, GeoMean
  Cmax: 0.613 µg/mL
male, Sprague Dawley, rat, plasma, po, 10 mg/kg, Cmax, male rats, 10 mg/kg PO, individual rat
  Cmax: 0.702 µg/mL
male, Sprague Dawley, rat, plasma, po, 10 mg/kg, 10 mg/kg PO, GeoMean
  half-life: 8.22 h
male, Sprague Dawley, rat, plasma, po, 10 mg/kg, 10 mg/kg PO, individual rat
  half-life: 9.8 h
male, Sprague Dawley, rat, plasma, po, 10 mg/kg, Tmax, male rats, 10 mg/kg PO, GeoMean
  Tmax: 6 h
male, Sprague Dawley, rat, plasma, po, 10 mg/kg, Tmax, male rats, 10 mg/kg PO, individual rat
  Tmax: 6 h
[12]
  AUC(0-t): 56.2 µg·h/mL
  Vd/F: 14.6 L/kg
[13]
  AUC(0-t): 39.7 µg·h/mL
  Vd/F: 14.4 L/kg
male, Sprague Dawley, rat, plasma, po, 50 mg/kg, CL/F, male rats, 50 mg/kg PO, GeoMean
  CL/F: 0.103 L/h/kg
male, Sprague Dawley, rat, plasma, po, 50 mg/kg, Cmax, male rats, 50 mg/kg PO, GeoMean
  Cmax: 2.73 µg/mL
male, Sprague Dawley, rat, plasma, po, 50 mg/kg, Cmax, male rats, 50 mg/kg PO, individual rat
  Cmax: 1.87 µg/mL
male, Sprague Dawley, rat, plasma, po, 50 mg/kg, Tmax, male rats, 50 mg/kg PO, GeoMean
  Tmax: 9.52 h
rats, PO dosing, text (and beyond)
  Extrapolated percentage of AUC0-inf: 17–82%
